Source: PubChem BioAssay (several laboratories)
A selection: hits, their analogues and other compounds. The true share with any hit is near 4.9%.
STAT1 act – STAT1 signaling activators, primary screen, cell-based, HTS, luciferase reporter; NIH 3T3 STAT1-luciferase reporter, IFN-gamma, luminescence; 100% = IFN-gamma alone, no compound; activation (% of control), % at 5.5 µM; 2.6% of 200,000 active; AID 932, 2007;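 active = activation above the screen-wide mean activation plus 3 SD, cut at about 130% in these data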;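 also: raw ratio to IFN-gamma control signal so 100% means no change and 0% no light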
FLuc stim CS – FLuc activators, initial screening, artefact control for FLuc-dependent activation tests, biochemical, ATPlite luminescence; Luciferin 4-monooxygenase (Photinus pyralis), P08659; ATPlite luciferase biochemical, 10 min; 0 = ATP-free wells, 1 = DMSO control; activation factor at 10 µM; 200,000 tested, under 10 active; AID 1027, 2008;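 active = luciferase activation factor, scaled between plate controls, of at least 2 with compound at 10 µM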
Target sequence (P08659 whole entry, looked up): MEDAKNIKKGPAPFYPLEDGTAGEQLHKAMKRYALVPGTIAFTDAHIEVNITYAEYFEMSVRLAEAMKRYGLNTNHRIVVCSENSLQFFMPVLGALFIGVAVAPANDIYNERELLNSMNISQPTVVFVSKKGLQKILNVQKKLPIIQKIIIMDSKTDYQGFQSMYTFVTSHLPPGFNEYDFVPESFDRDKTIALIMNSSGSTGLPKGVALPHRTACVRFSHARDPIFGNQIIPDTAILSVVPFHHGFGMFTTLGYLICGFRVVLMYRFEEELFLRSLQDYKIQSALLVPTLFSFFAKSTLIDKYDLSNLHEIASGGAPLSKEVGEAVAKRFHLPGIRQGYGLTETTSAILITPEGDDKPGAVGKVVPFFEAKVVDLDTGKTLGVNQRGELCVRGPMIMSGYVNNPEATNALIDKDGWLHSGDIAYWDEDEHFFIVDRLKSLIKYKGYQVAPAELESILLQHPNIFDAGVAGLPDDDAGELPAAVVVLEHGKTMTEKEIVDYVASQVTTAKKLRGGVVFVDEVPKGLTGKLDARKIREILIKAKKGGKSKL
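test system = cell-free luciferase reagent | medium = PBS as buffer for the ATP substrate | dosing = test compounds dosed from 2 mM stocks in 100% DMSO | incubation = 10 min at ambient temperature | detection = luminescence measurement of luciferase light output | benchmarks = low control with PBS replacing ATP, high control enzyme plus ATP without compound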
STAT3 inh – IL-6 driven STAT3 reporter inhibitors, primary screen, U3A cells, luciferase, luminescence, MLSCN library | IL-6 STAT3-luciferase reporter; host cell line lacks STAT1 | AID 862, 2007 | 0.89% of 190,000 active | inhibition, % at 5.5 µM;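 active = inhibition above the mean inhibition across all screened compounds plus 3 SD, cut at about 44% in these data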;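 also: 0% = DMSO only wells and 100% = 100 µM nifuroxazide control wells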
STAT1 inh – STAT1 signaling inhibitors, primary screen, cell-based, HTS, luciferase reporter. NIH 3T3 STAT1-luciferase reporter, IFN-gamma, luminescence. inhibition, % at 5.5 µM. 0.35% of 200,000 active. AID 920, 2007;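 active = inhibition above a set limit, the mean inhibition across all tested compounds plus 3 SD, cut at about 34% in these data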;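 also: 0% = IFN-gamma with DMSO and 100% = IFN-gamma with 300 µM nifuroxazide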
FLuc inhib CS – firefly luciferase enzyme inhibitors, primary screen, artefact control for luciferase-based inhibitor screens, biochemical, luminescence, ATPLite; Luciferin 4-monooxygenase (Photinus pyralis), P08659; 10 min; inhibition, % at 10 µM; 1.5% of 200,000 active;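 active = inhibition above about 50% when tested at 10 µM, limit read from the data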
STAT3 activator – IL-6 driven STAT3 reporter potentiators, primary screen, U3A cells, luciferase, luminescence, MLSCN library | IL-6 STAT3-luciferase reporter; 100% = signal with IL-6 EC80 alone | activation (% of control), % at 5.6 µM | 0.91% of 190,000 active;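 active = activation above the screen-wide mean of compound activation plus 3 SD, cut at about 130% in these data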;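 also: 0% = background luminescence of wells with medium and substrate only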
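Material: STAT3-luciferase reporter U3A cells. Controls: IL-6-treated wells, 100% activation. Read-out: % activation versus median of IL-6-stimulated wells. Probe or stimulus: IL-6 stimulus at 33 ng/mL final. Timing: compound 1 h, then IL-6 6 h at 37 °C. Signal: reporter luminescence signal.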
* = called active by the depositor; nt = no result given.

SMILES | STAT1 act | FLuc stim CS | STAT3 inh | STAT1 inh | FLuc inhib CS | STAT3 activator
CC(=O)c1c(C)nc2cc(Cl)ccc2c1N | 116 | 1 | 7 | -18 | 1 | 96
Cc1ccc(N/C(N)=N/c2nc(CSc3nnc(C)s3)cc(=O)[nH]2)c(C)c1 | 95 | 1.1 | -25 | 5 | -10 | 135*
O=C(Cn1cnc([N+](=O)[O-])n1)N/N=C/c1ccc(O)cc1O | 103 | 1 | 11 | -4 | 0 | 100
CC(C)(C)c1ccc(C(=O)c2c[nH]c(C(=O)O)c2)cc1 | 142* | 0.7 | 9 | -48 | 33 | 99
Cc1ccc(C(=O)Nc2cccc(C(=O)O)c2)cc1 | 24 | 0.4 | 98* | 82* | 62* | 19
Cc1nc2ccc(NC(=O)Cc3ccccc3F)cc2s1 | 141* | 0.5 | 7 | -49 | 54* | 98
O=C(N/N=C/c1ccc[nH]1)c1ccc2c(c1)OCO2 | 105 | 0.3 | 11 | -7 | 73* | 96
CC(=O)Nc1ccc(S(=O)(=O)Nc2cccc(-c3cn4cccnc4n3)c2)cc1 | 108 | 1 | 7 | -11 | 0 | 98
Cc1cc(C(=O)COC(=O)c2ccncc2)c(C)n1Cc1ccco1 | 129* | 0.2 | -10 | -31 | 79* | 114
COc1ccc(C(=O)Nc2nc3ccc(S(C)(=O)=O)cc3s2)cc1OC | 103 | 1 | 18 | -3 | 4 | 85
COc1cccc(C(=O)/C=C/Nc2ccc(S(=O)(=O)Nc3ncccn3)cc2)c1 | 139* | 1 | 1 | -44 | 2 | 100
O=C(Nc1nc2ccccc2[nH]1)c1ccc(Br)o1 | 144* | 0.3 | -27 | -49 | 73* | 123
CCCn1c2c(c(O)c(C(=O)Nc3ccccc3)c1=O)CCCC2 | 102 | 1.1 | -28 | -2 | -7 | 133*
COc1ccc(N=Nc2nc3ccc(Br)cc3n2C)cc1 | 122 | 0.2 | 38 | -25 | 84* | 75
Cc1noc(NS(=O)(=O)c2ccc(N/C=C\C(=O)c3cccs3)cc2)c1C | 108 | 1 | 7 | -11 | 2 | 95
Cc1nc(SCc2ccccc2)nc2c1CCC2 | 148* | 1 | 13 | -55 | -1 | 95
CC(C)CC(=O)N1CC(C)N(C(=O)CC(C)C)CC1C (stereo not drawn) | 102 | 1 | 2 | -3 | -2 | 99
Cn1c(SCc2ccccc2Cl)nc2ccccc21 | 141* | 0.7 | -1 | -45 | 29 | 101
COC(=O)c1[nH]c2c(c1C)C(=O)CCC2 | 92 | 1 | -3 | 8 | -3 | 105
Fc1ccc(-c2cn3cc(C(F)(F)F)cc(Cl)c3n2)cc1 | 139* | 0.7 | -75 | -43 | 32 | 174*
CCOC(=O)c1sc(-c2ccc(Br)cc2)cc1N | 137* | 0.9 | 1 | -42 | 13 | 102
Oc1ccccc1N=Cc1sc2ccccc2c1Cl | 90 | 0.9 | -48 | 11 | 7 | 135*
CC(C)OCCCNC(=S)Nc1ccc(S(N)(=O)=O)cc1 | 108 | 1 | -5 | -10 | 1 | 107
CCOC(=O)Nc1ccc2c(c1)OCO2 | 115 | 1 | -16 | -17 | 4 | 114
Nc1[nH]nc2nc(N3CCCC3)nc(-c3ccccc3)c12 | 103 | 1 | 3 | -4 | -3 | 103
SMILES | STAT1 act | FLuc stim CS | STAT3 inh | STAT1 inh | FLuc inhib CS | STAT3 activator
O=C(Nc1ccc2c(c1)nc1n2CCSC1)c1ccccc1 | 116 | 0.2 | 42 | -18 | 80* | 69
O=C(O)c1ccc(Nc2cnc3ccccc3n2)cc1 | 131* | 1 | 2 | -33 | 4 | 105
S=c1nc(-c2sccc2OCc2ccc(Cl)cc2Cl)[nH][nH]1 | 95 | 1.1 | 4 | 4 | -7 | 102
O=C(N/N=C/c1cn(-c2ccccc2)nc1-c1ccc2c(c1)OCCO2)c1ccncc1 | 148* | 1 | 1 | -53 | -1 | 101
CCOc1ccc(N=Nc2c(=O)[nH]n3c(=O)cc(C)[nH]c23)cc1 | 113 | 0.4 | 23 | -15 | 64* | 87
c1ccc2c(c1)nnn2-c1ncnc2sccc12 | 134* | 0.8 | 3 | -35 | 15 | 100
CCO[C@@H]1OC(C(=O)O)=C[C@H](c2ccc(Br)cc2)[C@H]1CCCO | 99 | 1 | nt | 3 | -4 | nt
CCc1ccc(NC(=O)c2cnn(-c3ccccc3)c2C2CCNCC2)cc1 | 107 | 1 | 6 | -11 | -1 | 99
Cc1ccc(C(=O)Nc2nnc(C)s2)o1 | 107 | 1 | -3 | -8 | -4 | 100
Cc1cccc(C(=O)N2CCN(c3ncnc4c3cnn4-c3ccccc3)CC2)c1 | 91 | 1.1 | 2 | 10 | -6 | 99
O=C(O)CS(=O)(=O)CC(=O)NCc1cccc(C(F)(F)F)c1 | 108 | 1 | 4 | -9 | -4 | 103
CNCc1sccc1C | 106 | 1 | 14 | -7 | -4 | 97
Fc1ccc(-c2nnc(NC3=NCCCCC3)o2)cc1 | 38 | 0.1 | 100* | 68* | 87* | 20
COc1cccc(-c2cc(C(=O)N3C(C)CCCC3C)no2)c1 (stereo not drawn) | 136* | 0.9 | -20 | -40 | 14 | 125
O=C(Nc1ccc2c(c1)OCCO2)c1ccc(Br)o1 | 125 | 0.2 | 29 | -28 | 82* | 77
COc1ccccc1/C=C/C(=O)N1CCC(c2ccccc2)C1 (stereo not drawn) | 134* | 0.7 | -9 | -38 | 35 | 111
O=C(CCc1nc2ccccc2c(=O)[nH]1)OCCOc1ccc(Cl)cc1 | 95 | 1 | 7 | 4 | -4 | 96
CCOCCCNC(=O)c1cc2c(-c3ccc(Cl)cc3)nn(C)c2s1 | 99 | 1.1 | -32 | 1 | -6 | 136*
CC1Cc2ccccc2N1CC(=O)NCc1ccc2c(c1)OCO2 (stereo not drawn) | 106 | 1 | -6 | -7 | -4 | 105
COc1cccc2c(=O)c(C(=O)NCc3cccs3)c[nH]c12 | 130* | 0.8 | 3 | -33 | 16 | 99
O=C(Nc1nc2ccccc2[nH]1)c1cccs1 | 123 | 0.3 | 25 | -22 | 69* | 82
Cc1ccc(NC(=O)c2ccc(OC(=O)COc3ccc(Cl)c(C)c3)cc2)cc1 | 140* | 0.9 | -4 | -45 | 8 | 101
S=C(Nc1ccccc1)N1CCn2c1nc1ccccc12 | 101 | 1 | 19 | -1 | 0 | 87
O=C(NN=C1C2CC3CC(C2)CC1C3)c1cccs1 | 122 | 1 | -1 | -33 | 1 | 102
NC(=O)c1cc(Cc2ccccc2)sc1NC(=O)c1ccco1 | 142* | 1 | -21 | -43 | 0 | 121
COc1ccccc1/C=C/C(=O)OCC(=O)Nc1c(F)cccc1F | 97 | 0.4 | 11 | 2 | 64* | 97
